Assay results of several laboratories.
Lines come from different studies, so protocols differ.
Target: Discoidin domain-containing receptor 2 (DDR2, Homo sapiens, UniProt Q16832)
One construct used (Q16832 22-855): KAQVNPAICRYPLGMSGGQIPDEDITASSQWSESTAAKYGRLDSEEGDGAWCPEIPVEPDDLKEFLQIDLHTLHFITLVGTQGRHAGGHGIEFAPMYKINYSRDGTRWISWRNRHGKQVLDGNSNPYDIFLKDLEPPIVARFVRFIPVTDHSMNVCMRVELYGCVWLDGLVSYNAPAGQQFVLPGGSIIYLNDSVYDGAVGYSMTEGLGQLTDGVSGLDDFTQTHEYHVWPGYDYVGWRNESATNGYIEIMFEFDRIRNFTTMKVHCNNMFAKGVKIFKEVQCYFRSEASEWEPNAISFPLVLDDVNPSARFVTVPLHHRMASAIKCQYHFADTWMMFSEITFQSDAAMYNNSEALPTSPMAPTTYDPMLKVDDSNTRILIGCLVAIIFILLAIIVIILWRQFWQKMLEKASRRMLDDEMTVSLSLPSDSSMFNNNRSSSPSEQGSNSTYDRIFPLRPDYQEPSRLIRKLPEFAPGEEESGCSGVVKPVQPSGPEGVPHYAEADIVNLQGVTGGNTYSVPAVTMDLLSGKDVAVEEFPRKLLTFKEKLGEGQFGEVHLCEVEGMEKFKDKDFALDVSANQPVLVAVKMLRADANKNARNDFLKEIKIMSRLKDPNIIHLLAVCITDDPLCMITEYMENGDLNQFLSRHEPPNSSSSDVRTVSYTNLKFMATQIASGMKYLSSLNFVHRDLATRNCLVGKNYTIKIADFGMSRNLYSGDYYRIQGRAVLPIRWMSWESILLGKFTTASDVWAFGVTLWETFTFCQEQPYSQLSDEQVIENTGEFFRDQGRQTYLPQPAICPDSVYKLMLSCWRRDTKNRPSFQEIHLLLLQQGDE

| SMILES | read-out | technique | concentration | remaining binding |
| --- | --- | --- | --- | --- |
| O=C(NCC1CCOCC1)c1n[nH]cc1NC(=O)c1c(F)cccc1F | binding | competition with immobilised ligand | 1 µM | 100% |
| O=C(O)c1cc(-c2ccc(C3CCNCC3)cc2)c2ccc(-c3ccc(C(F)(F)F)cc3)cc2c1 | cell-free assay | competition with immobilised ligand | 1 µM | 100% |
| CN(c1nccc(-c2cnn3ncccc23)n1)C1CC1 | binding |  | 1 µM | 100% |
| O=C(c1ccc(Nc2nccc(-c3cc4ccccc4s3)n2)cc1)N1CCC(N2CCCC2)CC1 | binding | competition with immobilised ligand | 1 µM | 20% |
| F[C@@H]1CCN(c2nccc(-c3cnn4ncccc34)n2)C1 | binding |  | 1 µM | 91% |
| COc1cnc(Nc2cccc(S(N)(=O)=O)c2)nc1N1CCN(c2ccccc2)C(=O)C1 | binding | competition with immobilised ligand | 1 µM | 100% |
| Nc1ncc2c(n1)-c1c([nH]c3ccc(C#CC4CC4)cc13)CCCC2 | binding | competition with immobilised ligand | 1 µM | 80% |
| CNC(=O)[C@@H]1CC[C@@H](n2c(-c3ccc4cnccc4c3)nc3ccc(C(=O)NCc4cccc(C(N)=O)c4)cc32)C1 | binding | competition with immobilised ligand | 1 µM | 93% |
| COc1ccnn2ncc(-c3ccnc(N(C)C)n3)c12 | binding |  | 1 µM | 67% |
| CCN1CCN(Cc2ccc(C(=O)Nc3ccc(C)c(Oc4ccc5c(c4)CC(=O)N5)c3)cc2C(F)(F)F)CC1 | binding | competition with immobilised ligand | 1 µM | 14% |
| CCCOc1ccc([C@H]2[C@H](C(=O)O)[C@@H](c3ccc4c(c3)OCO4)CN2CC(=O)Nc2c(CC)cccc2CC)cc1 | cell-free assay | competition with immobilised ligand | 1 µM | 71% |
| Cc1cnc(Nc2ccc(C(=O)N3CCC(N4CCCC4)CC3)cc2)nc1-c1cc2ccccc2s1 | binding | competition with immobilised ligand | 1 µM | 8% |
| CC(C)CC(=O)N1CCc2nc(-c3ccc(Br)cc3)nc(N(C)Cc3ccccc3)c2C1 | cell-free assay | competition with immobilised ligand | 0.1 µM | 97% |
| c1cncc(-c2cccc(Nc3nccc(NC4CCCCC4)n3)c2)c1 | binding | competition with immobilised ligand | 10 µM | 86% |
| CC(C)(O)c1cncc(-c2nc3ccc(F)cc3n2C2CC2)c1 | cell-free assay | competition with immobilised ligand | 1 µM | 100% |
| CC1CCCN1c1nccc(-c2cnn3ncccc23)n1 (centres unmarked) | binding |  | 1 µM | 100% |
| O=c1nc(-c2ccccn2)sc2ccccc12 | cell-free assay | competition with immobilised ligand | 1 µM | 100% |
| O=C(NCCCN1CCOCC1)c1ccc(Nc2nccc(-c3cc4ccccc4s3)n2)cc1 | binding | competition with immobilised ligand | 1 µM | 43% |
| CS(=O)(=O)NCC[C@H](NC(=O)c1cncc2c1cnn2-c1ccc(F)cc1)c1ccnc(S(C)(=O)=O)c1 | cell-free assay | competition with immobilised ligand | 1 µM | 100% |
| CN(CCCC(F)(F)F)c1nccc(-c2cnn3ncccc23)n1 | binding |  | 1 µM | 96% |
